According to ChEMBL document CHEMBL2069181, “In vitro and in vivo trypanosomicidal activity of pyrazole-containing macrocyclic and macrobicyclic polyamines: their action on acute and chronic phases of Chagas disease” (J Med Chem, 2012):
Active and inactive are the calls of the source.

Columns and labels:
Trypanosoma cruzi [1] = experiment: Trypanosomicidal activity against Trypanosoma cruzi infected in Vero cells assessed as reduction in amastigotes per infected Vero cells after 6 days by Giemsa staining method; format: functional; parameters: scale not given: the % may be the effect or the level left
Trypanosoma cruzi [2] = experiment: Trypanosomicidal activity against Trypanosoma cruzi epimastigotes assessed as distorted shape of protozoan cells by TEM analysis; format: functional, organism-based
Trypanosoma cruzi [3] = experiment: Trypanosomicidal activity against Trypanosoma cruzi SN3 epimastigote after 72 hrs by hemocytometric analysis; format: functional, organism-based; conditions: SN3, 72 h
Summary of the method: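 Exponential-phase SN3 epimastigotes (Grace's medium, 10% FBS, 28 °C) seeded at 5 × 10^4 parasites/well with compounds dissolved in MTL at 1, 10, 25, 50, 100 μM.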

Trypanosoma cruzi [4] = experiment: Trypanosomicidal activity against Trypanosoma cruzi SN3 anexic amastigote after 48 hrs by hemocytometric analysis; format: functional, organism-based; conditions: SN3, 48 h
Summary of the method: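 Axenic amastigotes obtained from epimastigotes after 3 days in supplemented M199 (10% FCS, pH 5.4, 37 °C).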

Trypanosoma cruzi [5] = experiment: Inhibition of Trypanosoma cruzi epimastigotes Fe-SOD at 25 ug/ml by NBT reduction assay
Summary of the method: (§1)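 Enzyme from epimastigotes grown without FBS (excreted Fe-SOD), sonicated in STE buffer pH 7.8, centrifuged, supernatant protein by Bradford; human erythrocyte CuZn-SOD for comparison. NBT reduction by superoxide (Beyer–Fridovich): methionine, NBT, Triton X-100, riboflavin, homogenate plus compound; A560 read before and after 10 min UV illumination with stirring. Five separate determinations; Newman–Keuls test against control.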

Trypanosoma cruzi [6] = experiment: Trypanosomicidal activity against Trypanosoma cruzi epimastigotes assessed as inhibition of succinate metabolite excretion after 96 hrs by NMR analysis; format: functional
Summary of the method: (§2)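 Epimastigotes (5 × 10^5 cells/mL) exposed to IC25 of compound for 96 h at 28 °C; supernatant after centrifugation analysed by 1H NMR with DSS reference, compared against untreated cultures.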

Trypanosoma cruzi [7] = experiment: Trypanosomicidal activity against Trypanosoma cruzi epimastigotes assessed as intense vacuolization of protozoan cells by TEM analysis; format: functional, organism-based
Trypanosoma cruzi [8] = experiment: Trypanosomicidal activity against Trypanosoma cruzi SN3 amastigote infected in Vero cells after 72 hrs by Giemsa staining method; format: functional, organism-based
Summary of the method: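 Vero cells seeded at 1 × 10^4/well on coverslips, grown 2 days, infected with metacyclic forms (10:1) for 24 h, washed, then treated at 1–100 μM for 72 h in RPMI/10% FBS. Amastigote reduction scored on methanol-fixed Giemsa-stained slides; four determinations; IC50.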

Mus musculus [9] = experiment: Toxicity in BALB/c mouse liver infected with Trypanosoma cruzi assessed as hepatic destruction in portal tracts at 5 mg/kg, ip after 120 days postinfection by Histopathological analysis; format: organism-based; parameters: dose 5 mg/kg, route intraperitoneal; conditions: in vivo, 2880 h
Summary of the method: (§3)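 Livers removed at 120 days postinfection, fixed in 10% buffered formalin, paraffin-embedded, 4–5 μm sections stained with H&E and Masson's trichrome. Blinded scoring of at least 30 fields per slide, 0 (none) to 5 (severe).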

Trypanosoma cruzi [10] = experiment: Trypanosomicidal activity against Trypanosoma cruzi epimastigotes assessed as inhibition of acetate metabolite excretion after 96 hrs by NMR analysis; format: functional; summary of the method: as §2
Vero = experiment: Cytotoxicity against African green monkey Vero cells assessed as cell viability after 72 hrs by flow cytometric analysis; format: cell-based; conditions: Chlorocebus sabaeus
Summary of the method: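 Vero cells grown in RPMI with 10% inactivated FBS at 37 °C, 5% CO2, seeded at 1 × 10^5 cells/mL, grown 2 days, then exposed to 1–100 μM compound for 72 h. Viability measured by flow cytometry; IC50 by linear regression.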

Mus musculus [11] = experiment: Toxicity in BALB/c mouse liver infected with Trypanosoma cruzi assessed as granulomas with limphocitic infiltration at 5 mg/kg, ip after 120 days postinfection by Histopathological analysis; format: organism-based; parameters: dose 5 mg/kg, route intraperitoneal; conditions: in vivo, 2880 h; summary of the method: as §3
Trypanosoma cruzi [12] = experiment: Antitrypanosomal activity against Trypanosoma cruzi infected in BALB/c mouse assessed as reduction in trypomastigotes at 1 mg/kg, ip dosed for 5 days measured on day 14 post infection; format: functional, organism-based; parameters: dose 1 mg/kg
Summary of the method: (§4)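 Female BALB/c mice infected with trypomastigotes, dosed ip at 1 mg/kg/day on days 5–10 postinfection; vehicle controls. Mandibular vein blood (5 μL) diluted in citrate/lysis buffer pH 7.2; parasites counted under immersion objective every 2 days from day 5 to 30, as parasites/mL.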

Trypanosoma cruzi [13] = experiment: Antitrypanosomal activity against Trypanosoma cruzi infected in BALB/c mouse assessed as reduction in parasitemia at 1 mg/kg, ip dosed for 5 days measured on day 30 post infection; format: functional; parameters: scale not given: the % may be the effect or the level left; conditions: route intraperitoneal; summary of the method: as §4
Mus musculus [14] = experiment: Toxicity in BALB/c mouse liver infected with Trypanosoma cruzi assessed as necrotic cells in portal tracts at 5 mg/kg, ip after 120 days postinfection by Histopathological analysis; format: organism-based; parameters: dose 5 mg/kg, route intraperitoneal; conditions: in vivo, 2880 h; summary of the method: as §3
Mus musculus [15] = experiment: Toxicity in BALB/c mouse liver infected with Trypanosoma cruzi assessed as intestinal hemorrhage at 5 mg/kg, ip after 120 days postinfection by Histopathological analysis; format: organism-based; parameters: dose 5 mg/kg, route intraperitoneal; conditions: in vivo, 2880 h; summary of the method: as §3
Trypanosoma cruzi [16] = experiment: Trypanosomicidal activity against Trypanosoma cruzi infected in Vero cells assessed as reduction in rate of infection after 10 days by Giemsa staining method; format: functional; parameters: scale not given: the % may be the effect or the level left
Summary of the method: (§5)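 Vero cells infected with metacyclic forms (10:1); compounds at IC25 added at infection for 12 h at 37 °C, then washed out and cultures grown 10 days with medium renewed every 48 h. Infected cells and amastigotes per cell counted in >100 host cells on Giemsa-stained slides; trypomastigotes in medium counted; mean of four determinations.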

[17] = Selectivity index, ratio of IC50 for Vero cells to IC50 for Trypanosoma cruzi anexic amastigote; format: toxicity, cell-based; conditions: monkey, Vero cells versus Trypanosoma cruzi axenic amastigotes; read-out: Ratio IC50
Trypanosoma cruzi [18] = experiment: Antitrypanosomal activity against Trypanosoma cruzi infected in BALB/c mouse assessed as reduction in anti-organism antibody at 1 mg/kg, ip dosed for 5 days measured on day 40 to 120 post infection; format: functional, organism-based; parameters: dose 1 mg/kg
Summary of the method: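 Infected female BALB/c mice given 1 mg/kg/day ip for 5 days. Serum (1:50 in PBS) on days 40 and 120 tested by ELISA against excreted epimastigote Fe-SOD antigen; absorbance 490 nm, cutoff = negative-control mean + 3 SD; change is day-120 minus day-40 absorbance.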

[19] = Selectivity index, ratio of IC50 for Vero cells to IC50 for Trypanosoma cruzi epimastigote; format: toxicity, cell-based; conditions: monkey, Vero cells versus Trypanosoma cruzi epimastigotes; read-out: Ratio IC50
Trypanosoma cruzi [20] = experiment: Trypanosomicidal activity against Trypanosoma cruzi infected in Vero cells assessed as reduction in trypomastigotes in culture medium after 10 days by Giemsa staining method; format: functional; parameters: scale not given: the % may be the effect or the level left; summary of the method: as §5
[21] = target: Superoxide dismutase [Cu-Zn], SOD1 (Homo sapiens) (UniProt P00441); experiment: Activity of human erythrocyte Cu-Zn SOD by NBT reduction assay
Mus musculus [22] = experiment: Toxicity in BALB/c mouse liver infected with Trypanosoma cruzi assessed as delocalized hepatic destruction at 5 mg/kg, ip after 120 days postinfection by Histopathological analysis; format: organism-based; parameters: dose 5 mg/kg, route intraperitoneal; conditions: in vivo, 2880 h; summary of the method: as §3
Mus musculus [23] = experiment: Toxicity in BALB/c mouse liver infected with Trypanosoma cruzi assessed as lymphocytic infiltrations in portal tracts at 5 mg/kg, ip after 120 days postinfection Histopathological analysis; format: organism-based; parameters: dose 5 mg/kg, route intraperitoneal; conditions: in vivo, 2880 h; summary of the method: as §3
[24] = Selectivity index, ratio of IC50 for Vero cells to IC50 for Trypanosoma cruzi intracellular amastigote infected in Vero cells; format: toxicity, cell-based; conditions: monkey; read-out: Ratio IC50
Mus musculus [25] = experiment: Toxicity in BALB/c mouse liver infected with Trypanosoma cruzi assessed as blood vessels with thickened walls at 5 mg/kg, ip after 120 days postinfection by Histopathological analysis; format: organism-based, Blood vessel; parameters: dose 5 mg/kg, route intraperitoneal; conditions: in vivo, 2880 h; summary of the method: as §3
Trypanosoma cruzi [26] = experiment: Inhibition of Trypanosoma cruzi epimastigotes Fe-SOD at 50 ug/ml by NBT reduction assay; summary of the method: as §1
[27] = Inhibition of Trypanosoma cruzi epimastigotes Fe-SOD by NBT reduction assay; summary of the method: as §1
Trypanosoma cruzi [28] = experiment: Trypanosomicidal activity against Trypanosoma cruzi epimastigotes assessed as very electron dense protozoan cells by TEM analysis; format: functional, organism-based
Trypanosoma cruzi [29] = experiment: Antitrypanosomal activity against Trypanosoma cruzi infected in BALB/c mouse assessed as survival rate at 1 mg/kg, ip dosed for 5 days; format: functional; conditions: 120 h, route intraperitoneal
Summary of the method: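 Female BALB/c mice were infected with trypomastigotes of T. cruzi SN3 strain (Colombian R. prolixus isolate). Dosing was ip at 1 mg/kg/day for 5 consecutive days, on days 5–10 postinfection. Controls were infected mice given vehicle only, plus uninfected groups. Mortality was followed over the acute phase (first 30 days) and the chronic phase (days 40–120 postinfection).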

Chain of Superoxide dismutase [Cu-Zn], SOD1 (Homo sapiens) (P00441 whole entry, looked up): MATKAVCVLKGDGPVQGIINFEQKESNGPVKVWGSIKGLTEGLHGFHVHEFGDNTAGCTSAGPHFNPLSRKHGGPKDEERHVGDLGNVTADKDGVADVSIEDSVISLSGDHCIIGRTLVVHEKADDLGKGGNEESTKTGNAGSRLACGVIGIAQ

| inhibition (Trypanosoma cruzi [5]) | SMILES | Activity (Trypanosoma cruzi [1]) | Activity (Trypanosoma cruzi [2]) | IC50 (Trypanosoma cruzi [3]) | IC50 (Trypanosoma cruzi [4]) | inhibition (INH) (Trypanosoma cruzi [6]) | Activity (Trypanosoma cruzi [7]) | IC50 (Trypanosoma cruzi [8]) | Activity (Mus musculus [9]) | inhibition (INH) (Trypanosoma cruzi [10]) | IC50 (Vero) | Activity (Mus musculus [11]) | Activity (Trypanosoma cruzi [13]) | Activity (Mus musculus [14]) | Activity (Mus musculus [15]) | Activity (Trypanosoma cruzi [16]) | Activity (Trypanosoma cruzi [20]) | Activity (Mus musculus [22]) | Activity (Mus musculus [23]) | Activity (Mus musculus [25]) | other results |
| --- | --- | --- | --- | --- | --- | --- | --- | --- | --- | --- | --- | --- | --- | --- | --- | --- | --- | --- | --- | --- | --- |
| 70% | Cl.c1c2n[nH]c1CNCCN1CCNCc3cc(n[nH]3)CNCCN(CCNC2)CCNCc2cc([nH]n2)CNCC1 | 50% | Active | 1.3 µM | 7.2 µM | 7% | Active | 6.2 µM | Toxic | 22% | 149 µM | Non-toxic | 53% | Non-toxic | Non-toxic | 74% | 70% | Non-toxic | Non-toxic | Non-toxic | Activity (Trypanosoma cruzi [12]): Active; selectivity ratio [17]: 20.7; Activity (Trypanosoma cruzi [18]): Active; selectivity ratio [19]: 115; Activity [21]: 23.4 U/mg; selectivity ratio [24]: 24; inhibition (Trypanosoma cruzi [26]): 98%; IC50 [27]: 30.8 µM; Activity (Trypanosoma cruzi [28]): Active |
| 70% | Cl.c1ccc(Cn2nc3cc2CNCCNCCNCc2cc(n(Cc4ccccc4)n2)CNCCNCCNC3)cc1 | 26% | Active | 16.5 µM | 10 µM | 19% | Active | 13.8 µM | Non-toxic | 23% | 195 µM | Toxic | 16% | Non-toxic | Toxic | >50% | 34% | Non-toxic | Toxic | Toxic | Activity (Trypanosoma cruzi [12]): Active; selectivity ratio [17]: 19.5; selectivity ratio [19]: 11.8; Activity [21]: 23.4 U/mg; selectivity ratio [24]: 14.2; inhibition (Trypanosoma cruzi [26]): 98%; IC50 [27]: 28.7 µM; Activity (Trypanosoma cruzi [28]): Active |
| – | O=C(Cn1ccnc1[N+](=O)[O-])NCc1ccccc1 [BENZNIDAZOLE] | 13% | – | – | 18.9 µM | – | – | 23.3 µM | Toxic | -6% | – | Toxic | 26% | Toxic | Toxic | 23% | 46% | Toxic | Non-toxic | Non-toxic | survival at 1 mg/kg (Trypanosoma cruzi [29]): 80%; Activity (Trypanosoma cruzi [18]): Active |
